# Measurements published in ChEMBL document CHEMBL4706740, “Structure-Activity Study of Nitazoxanide Derivatives as Novel STAT3 Pathway Inhibitors” (ACS Med Chem Lett, 2021).
# Calls of active or inactive are those of the source. The calls are words filed in the database; no cut-off is given here.
# Tests used:
# [1] = biological target: Signal transducer and activator of transcription 3 (Homo sapiens) (UniProt P40763); assay: Inhibition of STAT3 in human HeLa cells assessed as decrease in phosphorylation of STAT3 at Tyr705 cells pretreated with Na3VO4 phosphatase inhibitor measured at 80 uM incubated for 1 hr by Western blot analysis; type: cell-based
# Chain of Signal transducer and activator of transcription 3 (Homo sapiens) (P40763 whole entry): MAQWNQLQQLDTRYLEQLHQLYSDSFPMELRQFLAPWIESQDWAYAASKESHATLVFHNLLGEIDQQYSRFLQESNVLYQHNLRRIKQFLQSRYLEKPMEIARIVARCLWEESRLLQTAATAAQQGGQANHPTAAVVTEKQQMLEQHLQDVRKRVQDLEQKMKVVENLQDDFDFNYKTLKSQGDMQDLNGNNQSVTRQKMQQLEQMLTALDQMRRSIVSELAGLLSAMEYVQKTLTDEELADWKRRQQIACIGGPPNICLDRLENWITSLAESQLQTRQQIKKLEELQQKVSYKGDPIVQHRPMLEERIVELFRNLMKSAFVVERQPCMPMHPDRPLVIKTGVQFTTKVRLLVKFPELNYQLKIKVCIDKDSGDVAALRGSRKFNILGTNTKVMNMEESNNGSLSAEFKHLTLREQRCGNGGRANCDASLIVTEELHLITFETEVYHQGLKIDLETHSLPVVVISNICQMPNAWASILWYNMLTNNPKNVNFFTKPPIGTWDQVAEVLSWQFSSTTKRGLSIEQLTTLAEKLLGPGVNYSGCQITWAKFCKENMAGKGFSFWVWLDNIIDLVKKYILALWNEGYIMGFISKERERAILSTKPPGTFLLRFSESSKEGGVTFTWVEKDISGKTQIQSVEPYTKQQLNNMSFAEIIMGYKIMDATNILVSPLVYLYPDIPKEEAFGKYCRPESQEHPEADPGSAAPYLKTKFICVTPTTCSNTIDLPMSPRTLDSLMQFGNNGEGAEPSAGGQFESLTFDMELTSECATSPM
# Procedure, shortened: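 HeLa cells pretreated 15 min with 25 μM Na3VO4 (phosphatase inhibitor) before compound exposure. p-STAT3 (Tyr705) assessed by Western blot of total cell lysates with specific antibodies and compared with cells not given Na3VO4.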
# HeLa [2] = assay: Induction of apoptosis in human HeLa cells assessed as necrotic cells at 10 uM incubated for 24 hrs by Annexin V-FITC/PI staining based flow cytometry (reference value: 0.02%); type: functional
# HeLa [3] = assay: Induction of apoptosis in human HeLa cells assessed as late apoptotic cells at 40 uM incubated for 24 hrs by Annexin V-FITC/PI staining based flow cytometry (reference value: 4.7%); type: functional
# [4] = biological target: Signal transducer and activator of transcription 3 (Homo sapiens) (UniProt P40763); assay: Inhibition of IL-6 induced STAT3 transcriptional activity in human HEK-Blue IL-6 cells assessed as secreted embryonic alkaline phosphatase reporter gene expression at 10 uM by microplate reader; type: cell-based
# Procedure, shortened: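 Single-concentration screen in HEK-Blue IL-6 cells: % inhibition of the SEAP reporter read-out of STAT3 pathway activity, with viability checked by MTT in parallel. Values are averages of three independent experiments.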
# [5] = Apparent oral clearance in Sprague-Dawley rat at 25 mg/kg, IG; type: ADME, organism-based; conditions: in vivo, read-out: CL(app) (converted)
# Procedure, shortened: (§1)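 Rats, n = 3 per group, received a single dose either intragastrically (25 mg/kg) or intravenously (5 mg/kg). Plasma concentration–time curves were used to derive t1/2α, t1/2β, Vd/F, CL/F, AUC0–∞, Tmax and Cmax. Absolute oral bioavailability was calculated from the ig and iv data.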
# HeLa [6] = assay: Induction of cell cycle arrest in human HeLa cells assessed as accumulation at G0/G1 phase at 40 uM measured after 24 hrs by flow cytometry analysis (reference value: 54.16%); type: functional
# [7] = biological target: Signal transducer and activator of transcription 3 (Homo sapiens) (UniProt P40763); assay: Inhibition of STAT3 in human Hela cell lysate assessed as inhibition of protein and DNA interaction upto 100 uM cells preincubated 1 hr by electrophoretic mobility shift assay; type: subcellular; conditions: dose microM <=100, time 1.0 hrs
# HeLa [8] = assay: Induction of apoptosis in human HeLa cells assessed as late apoptotic cells at 20 uM incubated for 24 hrs by Annexin V-FITC/PI staining based flow cytometry (reference value: 4.7%); type: functional
# [9] = biological target: Signal transducer and activator of transcription 3 (Homo sapiens) (UniProt P40763); assay: Inhibition of STAT3 in human HeLa cells assessed as decrease in phosphorylation of STAT3 at Tyr705 measured after 24 hrs by Western blot analysis; type: cell-based; conditions: dose microM <=80, time […]
# Procedure, shortened: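 HeLa cells exposed 24 h to a range of compound doses. Total cell lysates immunoblotted with specific antibodies for p-STAT3 (Tyr705), p-STAT3 (Ser727) and total STAT3.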
# [10] = Apparent clearance in Sprague-Dawley rat at 5 mg/kg, iv; type: ADME, organism-based; conditions: in vivo, read-out: CL(app) (converted); procedure, shortened: as §1
# PC-3 = assay: Antiproliferative activity against human PC3 cells assessed as cell growth inhibition measured after 48 hrs by MTT assay; type: functional, cell-based; conditions: PC-3, 48 h
# [11] = biological target: Signal transducer and activator of transcription 3 (Homo sapiens) (UniProt P40763); assay: Inhibition of STAT3 transcriptional activity in human HeLa cells assessed as downregulation of c-Myc expression upto 80 uM after 24 hrs by western blot analysis; type: cell-based; conditions: dose microM <=80, time […]
# Procedure, shortened: (§2)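 HeLa cells treated 24 h with a concentration series. Total cell lysates probed by Western blot with specific antibodies for the STAT3 target gene products cyclin D1, c-Myc and survivin.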
# [12] = Cytotoxicity against human HeLa cells assessed as inhibition of cell viability at 10 uM measured after 48 hrs by MTT assay; type: cell-based; conditions: read-out: INH
# HeLa [13] = assay: Induction of apoptosis in human HeLa cells assessed as necrotic cells at 20 uM incubated for 24 hrs by Annexin V-FITC/PI staining based flow cytometry (reference value: 0.02%); type: functional
# HeLa [14] = assay: Induction of cell cycle arrest in human HeLa cells assessed as accumulation at S phase at 40 uM measured after 24 hrs by flow cytometry analysis (reference value: 34.04%); type: functional
# HeLa [15] = assay: Induction of apoptosis in human HeLa cells assessed as late apoptotic cells at 10 uM incubated for 24 hrs by Annexin V-FITC/PI staining based flow cytometry (reference value: 4.7%); type: functional
# [16] = biological target: Signal transducer and activator of transcription 3 (Homo sapiens) (UniProt P40763); assay: Inhibition of STAT3 transcriptional activity in human HeLa cells assessed as downregulation of survivin expression upto 80 uM after 24 hrs by western blot analysis; type: cell-based; conditions: dose microM <=80, time […]; procedure, shortened: as §2
# HeLa [17] = assay: Induction of apoptosis in human HeLa cells assessed as viable cells at 10 uM incubated for 24 hrs by Annexin V-FITC/PI staining based flow cytometry (reference value: 92.45%); type: functional; conditions: read-out: Activity
# [18] = Cmax in Sprague-Dawley rat at 5 mg/kg, iv; type: ADME, organism-based; design: route intravenous, dose 5 mg/kg; conditions: in vivo; procedure, shortened: as §1
# HeLa [19] = assay: Induction of cell cycle arrest in human HeLa cells assessed as accumulation at G2/M phase at 20 uM measured after 24 hrs by flow cytometry analysis (reference value: 11.81%); type: functional
# [20] = biological target: Signal transducer and activator of transcription 3 (Homo sapiens) (UniProt P40763); assay: Inhibition of STAT3 in human HeLa cells assessed as decrease in phosphorylation of STAT3 at Ser727 after 24 hrs by western blot analysis; type: cell-based; conditions: dose microM <=80, time […]
# Procedure, shortened: (§3)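 HeLa cells were treated with graded doses for 1 h or 24 h. Total cell lysates were immunoblotted with specific antibodies against p-STAT3 (Tyr705), p-STAT3 (Ser727) and total STAT3.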
# [21] = biological target: Signal transducer and activator of transcription 3 (Homo sapiens) (UniProt P40763); assay: Inhibition of STAT3 in human HeLa cells assessed as decrease in phosphorylation of STAT3 at Tyr705 upto 80 uM measured after 6 hrs by Western blot analysis; type: cell-based; conditions: dose microM <=80, time 6.0 hrs
# Procedure, shortened: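 Time course in HeLa cells given 80 μM compound, sampled from 15 min onward through multiple hours; parallel runs at 20 and 40 μM. Total cell lysates Western blotted for p-STAT3 (Tyr705), p-STAT3 (Ser727) and total STAT3.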
# HeLa [22] = assay: Induction of apoptosis in human HeLa cells assessed as viable cells at 20 uM incubated for 24 hrs by Annexin V-FITC/PI staining based flow cytometry (reference value: 92.45%); type: functional; conditions: read-out: Activity
# HL-60 = assay: Antiproliferative activity against human HL60 cells assessed as cell growth inhibition measured after 48 hrs by MTT assay; type: functional, cell-based; conditions: HL-60, 48 h
# [23] = biological target: Tyrosine-protein kinase JAK2 (Homo sapiens) (UniProt O60674); assay: Inhibition of Jak2 phosphorylation at Tyr1007/1008 in human Hela cells upto 80 uM after 24 hrs by Western blot analysis; type: cell-based; conditions: dose microM <=80, time […]
# Chain of Tyrosine-protein kinase JAK2 (Homo sapiens) (O60674 whole entry): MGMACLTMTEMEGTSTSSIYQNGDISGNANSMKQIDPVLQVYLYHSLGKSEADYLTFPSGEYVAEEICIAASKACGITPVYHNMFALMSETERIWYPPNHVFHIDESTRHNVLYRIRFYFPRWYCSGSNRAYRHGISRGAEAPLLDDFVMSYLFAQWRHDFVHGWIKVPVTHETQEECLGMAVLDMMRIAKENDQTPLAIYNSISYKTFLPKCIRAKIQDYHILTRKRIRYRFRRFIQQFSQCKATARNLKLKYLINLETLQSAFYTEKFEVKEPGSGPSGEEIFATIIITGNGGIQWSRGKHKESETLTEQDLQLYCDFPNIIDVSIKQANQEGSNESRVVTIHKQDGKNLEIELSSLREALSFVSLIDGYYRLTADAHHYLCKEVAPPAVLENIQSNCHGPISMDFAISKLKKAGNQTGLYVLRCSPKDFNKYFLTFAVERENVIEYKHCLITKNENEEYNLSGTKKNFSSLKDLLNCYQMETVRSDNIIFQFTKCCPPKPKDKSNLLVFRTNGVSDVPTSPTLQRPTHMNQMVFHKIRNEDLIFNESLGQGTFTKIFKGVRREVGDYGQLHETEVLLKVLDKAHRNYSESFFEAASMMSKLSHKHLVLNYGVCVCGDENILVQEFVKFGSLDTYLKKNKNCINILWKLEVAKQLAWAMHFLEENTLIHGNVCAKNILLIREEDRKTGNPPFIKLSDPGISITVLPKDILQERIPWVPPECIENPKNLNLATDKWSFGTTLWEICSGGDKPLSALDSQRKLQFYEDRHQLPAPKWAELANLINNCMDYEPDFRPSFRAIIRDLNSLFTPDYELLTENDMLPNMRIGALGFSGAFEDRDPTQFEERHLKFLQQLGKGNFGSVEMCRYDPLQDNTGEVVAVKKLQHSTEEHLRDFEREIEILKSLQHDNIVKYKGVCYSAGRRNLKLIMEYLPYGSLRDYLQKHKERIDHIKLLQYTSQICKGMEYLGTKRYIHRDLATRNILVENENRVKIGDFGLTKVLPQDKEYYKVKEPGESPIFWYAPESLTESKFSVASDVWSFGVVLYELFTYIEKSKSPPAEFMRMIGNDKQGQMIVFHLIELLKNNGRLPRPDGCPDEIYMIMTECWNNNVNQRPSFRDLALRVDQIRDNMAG
# HeLa [24] = assay: Induction of apoptosis in human HeLa cells assessed as viable cells at 40 uM incubated for 24 hrs by Annexin V-FITC/PI staining based flow cytometry (reference value: 92.45%); type: functional; conditions: read-out: Activity
# [25] = biological target: Signal transducer and activator of transcription 3 (Homo sapiens) (UniProt P40763); assay: Inhibition of STAT3 in human HeLa cells assessed as decrease in phosphorylation of STAT3 at Tyr705 after 1 hrs by Western blot analysis; type: cell-based; conditions: dose microM <=80, time 1.0 hrs; procedure, shortened: as §3
# [26] = biological target: Signal transducer and activator of transcription 3 (Homo sapiens) (UniProt P40763); assay: Inhibition of STAT3 transcriptional activity in human HeLa cells assessed as downregulation of cyclin D1 expression upto 80 uM after 24 hrs by western blot analysis; type: cell-based; conditions: dose microM <=80, time […]; procedure, shortened: as §2
# [27] = Half life in Sprague-Dawley rat at 5 mg/kg, iv; type: ADME, organism-based; conditions: in vivo; procedure, shortened: as §1
smiles,measurement,setting,value
CC(=O)Oc1ccccc1C(=O)Nc1ncc([N+](=O)[O-])s1 [NITAZOXANIDE],inhibition,[1],Active
same,Activity,HeLa [2],0.02%
same,Activity,HeLa [3],15.12%
same,inhibition,[4],54.6%
same,CL/F,[5],105 mL/min/kg
same,Activity,HeLa [6],70.64%
same,inhibition,[7],inactive
same,Activity,HeLa [8],11.4%
same,inhibition,[9],Dose-dependent effect
same,clearance,[10],8.33 mL/min/kg
same,IC50,PC-3,44.7 µM
same,inhibition,[11],Dose-dependent effect
same,"cytotoxicity at 48 h, 10 µM",[12],19.4%
same,Activity,HeLa [13],0.04%
same,Activity,HeLa [14],22.76%
same,Activity,HeLa [15],5.32%
same,inhibition,[16],Dose-dependent effect
same,viability at 10 µM,HeLa [17],92.3%
same,Cmax,[18],2800 ng/mL
same,Activity,HeLa [19],8.27%
same,inhibition,[20],Dose-dependent effect
same,inhibition,[21],inactive
same,viability at 20 µM,HeLa [22],84.1%
same,IC50,HL-60,20.1 µM
same,inhibition,[23],inactive
same,viability at 40 µM,HeLa [24],77.3%
same,inhibition,[25],Dose-dependent effect
same,inhibition,[26],Dose-dependent effect
same,half-life,[27],3 min
